Measured values as given in ChEMBL document CHEMBL1152990, “The mechanism of action of beta-D-2'-deoxy-2'-fluoro-2'-C-methylcytidine involves a second metabolic pathway leading to beta-D-2'-deoxy-2'-fluoro-2'-C-methyluridine 5'-triphosphate, a potent inhibitor of the hepatitis C virus RNA-dependent RNA polymerase” (Antimicrob Agents Chemother, 2008).

What was measured:
[1] = substrate: C[C@@]1(F)[C@H](O)[C@@H](COP(=O)(O)O)O[C@H]1n1ccc(N)nc1=O; assay: Activity of cloned deoxycytidylate deaminase in human HepG2 cells by HPLC assay; assay type: cell-based
Method in brief: (§1)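 Recombinant His-tagged human DCTD cloned from HepG2 cells. 0.56 μg enzyme in 50 mM Tris-HCl pH 7.5, 2 mM MgCl2, 20 mM β-mercaptoethanol, at 37°C. Samples taken at 5, 10 and 20 min, quenched with HCl and filtered. Nucleotides were resolved by SAX HPLC (KH2PO4 pH 3.5 gradient), detected at 254 nm and quantified against standard curves.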

[2] = substrate: Nc1ccn([C@H]2C[C@H](O)[C@@H](COP(=O)(O)O)O2)c(=O)n1; assay: Activity of cloned deoxycytidylate deaminase in human HepG2 cells by spectrophotometric analysis; assay type: cell-based
Method in brief: (§2)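 Recombinant human DCTD cloned from HepG2 cells, 9.3 nM final, with dCMP substrate. Spectrophotometric deamination at 37°C, monitoring absorbance at 290 nm (Δɛ = 1,694 M−1 cm−1). Rates from linear traces were fitted to Michaelis-Menten to obtain Km, kcat and kcat/Km.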

[3] = substrate: Nc1ccn([C@H]2C[C@H](O)[C@@H](COP(=O)(O)O)O2)c(=O)n1; assay: Ratio of Kcat to Km for cloned deoxycytidylate deaminase in human HepG2 cells by spectrophotometric analysis; assay type: cell-based; method in brief: as §2
[4] = substrate: C[C@@]1(F)[C@H](O)[C@@H](COP(=O)(O)O)O[C@H]1n1ccc(N)nc1=O; assay: Ratio of Kcat to Km for cloned deoxycytidylate deaminase in human HepG2 cells by HPLC assay; assay type: cell-based; method in brief: as §1
[5] = substrate: C[C@@]1(F)[C@H](O)[C@@H](COP(=O)(O)O)O[C@H]1n1ccc(=O)[nH]c1=O; assay: Ratio of Kcat to Km for cloned UMP-CMP kinase in human HuH7 cells assessed as formation of RO2433 diphosphate by spectrophotometry; assay type: cell-based; details: Huh-7
Method in brief: (§3)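 Recombinant human kinase read out by PK/LDH coupling, following NADH oxidation at 340 nm. Rates were measured over varied substrate levels and fitted for steady-state parameters.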

[6] = substrate: C[C@@]1(F)[C@H](O)[C@@H](COP(=O)(O)O)O[C@H]1n1ccc(=O)[nH]c1=O; assay: Activity of cloned UMP-CMP kinase in human HuH7 cells assessed as formation of RO2433 diphosphate by spectrophotometry; assay type: cell-based; details: Huh-7; method in brief: as §3
[7] = substrate: Nc1ccn([C@@H]2O[C@H](CO)[C@@H](O)[C@H]2F)c(=O)n1; details: Homo sapiens; Huh-7
[8] = substrate: C[C@@]1(F)[C@H](O)[C@@H](CO)O[C@H]1n1ccc(N)nc1=O; details: Homo sapiens; Huh-7
[9] = substrate: Nc1ccn([C@H]2C[C@H](O)[C@@H](CO)O2)c(=O)n1; details: Homo sapiens; Huh-7
[10] = substrate: C[C@@]1(O)[C@H](O)[C@@H](CO)O[C@H]1n1ccc(N)nc1=O; details: Homo sapiens; Huh-7
[11] = substrate: Nc1ccn([C@@H]2O[C@H](CO)[C@@H](O)[C@H]2F)c(=O)n1; details: Homo sapiens; Huh-7; remark: listed apart in the source
[12] = substrate: Nc1ccn([C@H]2C[C@H](O)[C@@H](CO)O2)c(=O)n1; details: Homo sapiens; Huh-7; remark: listed apart in the source
[13] = substrate: C[C@@]1(F)[C@H](O)[C@@H](CO)O[C@H]1n1ccc(N)nc1=O; assay: (§4) Activity of cloned cytidine deaminase in human HuH7 cells at 4 mM by spectrophotometric analysis; assay type: cell-based; details: Huh-7
Method in brief: (§5)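 Recombinant human CDA cloned from Huh-7 cells. Reaction at 30°C in 50 mM Tris-HCl pH 7.5, started by adding enzyme. Deamination was followed spectrophotometrically at wavelengths chosen by substrate level, with Δɛ set per wavelength. Rates came from the linear trace and Beer's law and were fitted to Michaelis-Menten. Highest concentration tested 4 mM.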

[14] = substrate: C[C@@]1(O)[C@H](O)[C@@H](CO)O[C@H]1n1ccc(N)nc1=O; assay: as §4; assay type: cell-based; details: Huh-7; method in brief: as §5

B1: Deoxycytidylate deaminase (Homo sapiens), P32321 (protein)
chain: MSEVSCKKRDDYLEWPEYFMAVAFLSAQRSKDPNSQVGACIVNSENKIVGIGYNGMPNGCSDDVLPWRRTAENKLDTKYPYVCHAELNAIMNKNSTDVKGCSMYVALFPCNECAKLIIQAGIKEVIFMSDKYHDSDEATAARLLFNMAGVTFRKFIPKCSKIVIDFDSINSRPSQKLQ
Protein B1 has a Km [1] of 2000 µM, a kcat [1] of 0.82 s⁻¹ and a Km [2] of 87 µM. For the same protein, the kcat [2] was 246 s⁻¹, the kcat/Km [3] was 2.8e+06 M⁻¹ s⁻¹ and the kcat/Km [4] was 400 M⁻¹ s⁻¹.

B2: UMP-CMP kinase (Homo sapiens), P30085 (protein)
chain: MKPLVVFVLGGPGAGKGTQCARIVEKYGYTHLSAGELLRDERKNPDSQYGELIEKYIKEGKIVPVEITISLLKREMDQTMAANAQKNKFLIDGFPRNQDNLQGWNKTMDGKADVSFVLFFDCNNEICIERCLERGKSSGRSDDNRESLEKRIQTYLQSTKPIIDLYEEMGKVKKIDASKSVDEVFDEVVQIFDKEG
For B2, the kcat/Km [5] was 9100 M⁻¹ s⁻¹, the Km [6] was 870 µM and the kcat [6] was 7.9 s⁻¹.

B3: Cytidine deaminase (Homo sapiens), P32320 (protein)
chain: MAQKRPACTLKPECVQQLLVCSQEAKKSAYCPYSHFPVGAALLTQEGRIFKGCNIENACYPLGICAERTAIQKAVSEGYKDFRAIAIASDMQDDFISPCGACRQVMREFGTNWPVYMTKPDGTYIVMTVQELLPSSFGPEDLQKTQ
In the case of B3, the kcat/Km [7] is reported as 140000 M⁻¹ s⁻¹, the kcat/Km [8] is reported as 65 M⁻¹ s⁻¹ and the kcat/Km [9] is reported as 120000 M⁻¹ s⁻¹. It also gave a kcat/Km [10] of 58 M⁻¹ s⁻¹, a Km [11] of 27 µM and a kcat [11] of 3.8 s⁻¹. For the same protein, the Km [12] was 41 µM, the kcat [12] was 4.8 s⁻¹ and the Km [13] was 4000 µM. For the same protein, the kcat [13] was 0.26 s⁻¹, the Km [14] was 3100 µM and the kcat [14] was 0.18 s⁻¹.
